# Experimental data pooled from the literature.
# Protocols differ between the studies behind these lines.
# Organism: Trypanosoma brucei
# Read-out: parasite growth
Structure (SMILES),method,strain,tested at,time,notes,endpoint,value
CNC1CC(c2ccc(Cl)c(Cl)c2)c2ccccc21 (centres unmarked),,,,,blood stage,EC50,1970 nM
Cc1nn(C)c(C)c1NS(=O)(=O)c1c(Cl)cc(-c2ccnc(N3CCNCC3)c2)cc1Cl,,RHODESIENSE,,,,EC50,0.6 nM
c1ccc(CCCN2CCN(CCOC(c3ccccc3)c3ccccc3)CC2)cc1,,,,,blood stage,EC50,9300 nM
O=C(O)c1ccccc1-c1ccccc1C(=O)Nc1ccc2c(c1)oc(=O)c1ccccc12,resazurin,,,72 h,,EC50,> 50000 nM
COC(=O)C1CCN(C(=O)c2ccc(N(C)Cc3cnc4nc(N)nc(N)c4n3)cc2)CC1,resazurin,,10 µM,72 h,,inhibition,26%
Nc1nc(N)nc(Nc2ccc([As]3SCC(CO)S3)cc2)n1 (centres unmarked),,RHODESIENSE STIB900,,,,IC50,7 nM
O=C(O)c1ccccc1-c1ccccc1C(=O)Nc1cc2c3ccccc3ccc2c2ccccc12,resazurin,,,72 h,,EC50,24400 nM
COC(=O)C1CCN(C(=O)c2ccc(NCc3cnc4nc(N)nc(N)c4n3)cc2)CC1,resazurin,,10 µM,72 h,,inhibition,16%
